Assay outcomes (PubChem BioAssay)
NPY-Y2 PAM-ag – NPY-Y2 potentiators or agonists, primary screen, cell-based. Neuropeptide Y receptor type 2 (Homo sapiens), P49146. cells expressing NPY-Y2, potentiator/agonist read-out. activation, % at 3.6 µM. 0.45% of 220,000 active. AID 1359, 2008; in the data active = activation above about 27%;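 note: cells stimulated with NPY near EC25 plus isoproterenol at EC100; 0% = vehicle plus submaximal agonist and 100% = vehicle plus saturating agonist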
Target sequence (P49146 whole entry, looked up): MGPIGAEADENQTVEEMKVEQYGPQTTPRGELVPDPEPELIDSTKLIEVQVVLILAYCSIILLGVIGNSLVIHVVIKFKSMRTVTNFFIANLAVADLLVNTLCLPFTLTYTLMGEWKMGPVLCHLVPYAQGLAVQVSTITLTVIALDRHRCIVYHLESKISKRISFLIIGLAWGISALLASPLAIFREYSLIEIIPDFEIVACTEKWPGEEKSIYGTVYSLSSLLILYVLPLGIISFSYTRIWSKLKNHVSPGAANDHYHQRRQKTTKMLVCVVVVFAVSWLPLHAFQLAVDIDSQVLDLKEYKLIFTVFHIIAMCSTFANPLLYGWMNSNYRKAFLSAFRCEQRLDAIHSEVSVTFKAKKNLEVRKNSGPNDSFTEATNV
WT yeast gro inh – growth inhibition of WT strain, primary screen, mitochondrial fusion inhibitor project, WT and mutant strains, chemical genetic; mitochondrial fusion phenotypic screen; inhibition, % at 10 µM; 2.1% of 190,000 active; in the data active = inhibition above about 58%; tested in S. cerevisiae
NPY1 pot ag – NPY-Y1 receptor potentiators or agonists, primary screen, cell-based; activation, % at 3.6 µM; 0.37% of 220,000 active; NPY-Y1 expressing cells, potentiator/agonist activation; Neuropeptide Y receptor type 1 (Homo sapiens), P25929; in the data active = activation above about 33%, passing the limit was not always enough;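 note: cells stimulated with NPY at EC10 then isoproterenol at EC100; 0% = low agonist plus stimulus and 100% = saturating agonist plus stimulus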
NPY-Y2 antag – NPY-Y2 receptor antagonists, primary screen, cell-based. inhibition, % at 2.7 µM. 0.99% of 140,000 active. NPY-Y2 expressing cells, antagonist mode. Neuropeptide Y receptor type 2 (Homo sapiens), P49146;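 note: 0% = vehicle with agonist challenge and 100% = reference antagonist with challenge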
RAM inhibit – inhibitors of the yeast RAM network, primary screen, dse1pr::URA3 reporter, 5-FOA selection; inhibition, % at 50 µM; S. cerevisiae dse1pr::URA3 reporter, 5-FOA growth OD615, 2 d; analog-sensitive cbk1-as2 kinase mutant strain; 1.8% of 190,000 active; AID 868, 2007;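 active = inhibition above a set limit, 3 SD over mean compound inhibition, cut at about 8.4% in these data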;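 note: 0% = DMSO-only wells with no growth and 100% = 10 µM 1-NA-PP1 full growth; inhibition rescues growth on 5-FOA so higher OD means more RAM inhibition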
NPY-Y1 antag – NPY-Y1 receptor antagonists, primary screen, cell-based. AID 1040, 2008. Neuropeptide Y receptor type 1 (Homo sapiens), P25929. 1% of 200,000 active. inhibition, % at 3.6 µM. HEK293-CNG Y1 cells, membrane potential fluorescence; NPY at EC95, then isoproterenol;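 active = inhibition above the campaign mean inhibition of all tested compounds plus 3 SD, cut at about 20% in these data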;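 note: 0% = DMSO wells given NPY plus isoproterenol and 100% = isoproterenol alone without NPY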
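Material: HEK293 Y1/CNG channel cell line | Also added: NPY (25 nM), isoproterenol (1 µM), Ro 20-1724 (25 µM) | Compound: One concentration, 3.6 µM, in 0.4% DMSO | Schedule: 3 h dye uptake, 1 h room-temperature compound, 45 min post-isoproterenol | Signal: Membrane-potential fluorescent dye readout | Read-out: % inhibition of NPY effect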
NPY1 antag conf – NPY-Y1 receptor antagonists, retest of hits, confirmation, HEK293-CNG cells, membrane potential fluorescence, triplicate | AID 1254, 2008 | inhibition, % at 3.6 µM | cAMP; NPY challenge against isoproterenol-raised cAMP | shares compounds with NPY-Y1 antag | 21% of 1,200 active; in the data active = inhibition above about 20%;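 note: 0% = vehicle with agonist plus stimulus and 100% = stimulus alone without agonist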
NPY-Y2 antag ct – NPY-Y2 receptor antagonists, selectivity check, confirmation, counter-screen for NPY-Y1 antagonist project, HEK293-CNG cells, membrane potential fluorescence, triplicate. shares compounds with NPY-Y1 antag. 28% of 1,200 active. inhibition, % at 3.6 µM. antagonism; cells given NPY, then isoproterenol;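 note: 0% = DMSO with agonist challenge and 100% = reference antagonist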
NPY-Y1 confirm – NPY-Y1 potentiators or agonists, confirmation, cell-based | shares compounds with NPY1 pot ag | cell-based NPY-Y1 potentiator/agonist assay | activation, % at 3.6 µM | 20% of 280 active; in the data active = activation above about 45%;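 note: cells challenged with NPY at its EC10 plus isoproterenol stimulus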
NPY-Y2 counter – NPY-Y2 potentiators or agonists, counter-screen for NPY-Y1 potentiator project, cell-based, fluorescence. shares compounds with NPY1 pot ag. HEK293-CNG cells, membrane-potential fluorescence (FLIPR), 1536-well. activation, % at 3.6 µM. 20% of 280 active. AID 1649, 2009; in the data active = activation above about 33%
NPY-Y1 ag – NPY-Y1 direct agonists without NPY, confirmation, counter-screen for NPY-Y1 potentiator project, cell-based, fluorescence. shares compounds with NPY1 pot ag. HEK293 Y1-CNGC, membrane potential fluorescence, agonist mode. activation, % at 3.6 µM. 50% of 280 active. AID 1697, 2009;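 active = percent activation above the mean of DMSO-only control wells plus 3 SD of those wells, cut at about 18% in these data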;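 note: cells challenged with isoproterenol plus Ro 20-1724 with no NPY in test wells; Y1 agonism lowers isoproterenol-driven cAMP and reduces probe fluorescence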
NPY-Y2 ag – NPY-Y2 direct agonists without NPY, counter-screen for NPY-Y1 potentiator project, cell-based, fluorescence; shares compounds with NPY1 pot ag; HEK293 Y2-CNGC, membrane potential fluorescence, agonist mode; activation, % at 3.6 µM; 67% of 280 active; AID 1698, 2009;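 active = activation above the solvent-only control wells' mean plus 3 SD, cut at about 11% in these data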;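 note: 0% = DMSO with isoproterenol and 100% = 40 nM NPY maximal response; agonism lowers cAMP so well fluorescence drops in active wells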
CNGC inh 2 – CNGC cAMP sensor activity inhibitors, counter-screen for NPY-Y1 potentiator/agonist project, cell-based, HEK293-CNG parental, membrane potential fluorescence, Y1 set; inhibition, % at 3.6 µM; isoproterenol cAMP; shares compounds with NPY1 pot ag; 42% of 280 active;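 active = inhibition above the mean of stimulated solvent-only control wells plus 3 SD, cut at about 22% in these data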;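 note: 0% = isoproterenol-stimulated DMSO wells and 100% = unstimulated DMSO wells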
* = called active by the depositor; . = no result given. Shown are actives, neighbours in structure and some others; about 4.9% of the full set was active somewhere. Cut-off read from the data, not from the text of the source, unless noted: active = inhibition above about 17%; inactive = the rest.

SMILES | NPY-Y2 PAM-ag | WT yeast gro inh | NPY1 pot ag | NPY-Y2 antag | RAM inhibit | NPY-Y1 antag | NPY-Y1 confirm | NPY-Y2 counter | NPY-Y1 ag | NPY-Y2 ag | CNGC inh 2 | others
CCC(C)C1C(C#N)=C(N)Oc2n[nH]c(-c3ccccc3)c21 (configuration not stated) | 24 | 0 | 40* | 3 | 1 | -3 | 27 | 17 | 27* | 23* | 17
CC1CCC(C(C)C)C(OCC(O)CN2CCCC(C)C2)C1 (configuration not stated) | 12 | 19 | 47* | . | 0 | 28* | 5 | 5 | 8 | 14* | -13 | NPY1 antag conf=27*;NPY-Y2 antag ct=21*
Cc1ccc(C(=O)N2CCc3ccccc32)o1 | -6 | 7 | 8 | 1 | 1 | -2 | . | . | . | . | .
O=c1[nH]c(Cc2cccs2)nc2scc(-c3ccc(Cl)cc3)c12 | 26 | . | 66* | . | . | . | 30 | 23 | 36* | 33* | 44*
CC(=O)OC1COC(OC2C(O)C(C)OC(OC3C(OC4CCC5(C)C(CCC6(C)C5CC=C5C7CC(C)(C)CCC7(C(=O)O)CCC56C)C4(C)CO)OCC(O)C3O)C2O)C(O)C1OC(C)=O (configuration not stated) | 7 | 1 | 60* | . | 2 | 23* | 83* | 68* | 58* | 62* | 47* | NPY1 antag conf=22*;NPY-Y2 antag ct=12
N#C/C(=C(/O)c1ccc([N+](=O)[O-])s1)c1nc2ccccc2[nH]1 | 27 | . | 48* | . | . | . | 15 | 22 | 2 | 28* | -6
COCCn1c(=N)c(C(=O)NCc2ccco2)cc2c(=O)n3ccccc3nc21 | 8 | -2 | 13 | 9 | 2 | 9 | . | . | . | . | .
Cc1onc(-c2ccccc2)c1C(=O)N[C@@H]1C(=O)N2[C@@H]1SC(C)(C)[C@@H]2C(=O)O | 9 | 6 | -10 | 2 | 0 | 0 | . | . | . | . | .
CCCCCCn1ccc(=N)cc1 | -2 | -1 | -1 | 1 | 2 | 2 | . | . | . | . | .
CC(C)(C)c1ccc(/C=C/C(=O)N2CCCCC2)cc1 | -7 | 36 | -15 | . | 1 | 2 | . | . | . | . | .
